Source: PubChem BioAssay
Sampled rows, rich in hits. Any-hit rate of the full collection: about 2.3%.
V1R ag counter: counter-screen for oxytocin receptor agonists: human V1a receptor agonists | P37288 | CHO-V1R cells, Fluo-8 calcium fluorescence, agonist mode; 0% DMSO, 100% 3 nM vasopressin | activation, % at 3 µM | hit rate 0.25% among 320,000 | AID 2797;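 active = activation above the mean activation of all tested compounds plus 3 SD, per screening run, cut at about 20% in these data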;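 also: signal is peak over basal fluorescence ratio across a 100 second FLIPR read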
OXTR ag: human OXTR agonism; P30559; CHO-OTR cells, Fluo-8 calcium fluorescence; normalized: DMSO 0%, oxytocin 100%; activation, % at 3 µM; hit rate 0.32% among 320,000;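 active = activation above the mean of all tested compounds plus 3 SD, cutoff set per screening run, cut at about 20% in these data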;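 also: peak over basal fluorescence ratio from a 100 s FLIPR kinetic read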
Target sequence (P30559 whole entry, looked up): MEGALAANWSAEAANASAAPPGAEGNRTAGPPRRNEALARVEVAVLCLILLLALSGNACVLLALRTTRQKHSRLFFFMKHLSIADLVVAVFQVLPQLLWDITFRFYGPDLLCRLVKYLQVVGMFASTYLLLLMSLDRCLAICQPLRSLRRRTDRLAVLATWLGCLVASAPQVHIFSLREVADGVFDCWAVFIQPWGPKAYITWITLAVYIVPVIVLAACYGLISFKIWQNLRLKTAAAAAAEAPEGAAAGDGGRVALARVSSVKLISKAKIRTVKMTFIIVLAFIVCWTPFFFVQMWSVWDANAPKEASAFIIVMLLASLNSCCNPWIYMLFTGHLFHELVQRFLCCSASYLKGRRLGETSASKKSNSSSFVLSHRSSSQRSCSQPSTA
OXTR potentiate: potentiators of human oxytocin receptor. AID 2445. P30559. CHO-OTR cells, Fluo-8 calcium fluorescence, potentiator mode; 0% = oxytocin EC15, 100% = EC100. activation, % at 3 µM. hit rate 0.061% among 320,000;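 active = activation above that plate's cutoff, the mean activation of tested compounds plus 3 SD, cut at about 6.6% in these data, passing the limit was not always enough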
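Assay system: CHO cell line stably expressing human OTR. Reagent: EC15 oxytocin agonist. Dosing: single dose, 3.0 µM nominal final compound concentration. Timing: compound 6 min at room temperature before oxytocin, 100 s read. Signal: kinetic Fluo-8 calcium fluorescence. Controls: oxytocin EC15 low and EC100 high.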
TAAR1 ag: agonists of human TAAR1. Q96RJ0. hit rate 0.99% among 360,000. CHO RD-HGA16 TAAR1, Fluo-8 calcium fluorescence; vehicle wells 0%, saturating PEA agonist 100%. activation, % at 3 µM;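 active = activation above the mean activation of all test compounds in the run plus 3 SD, cut at about 38% in these data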
Target sequence (Q96RJ0 whole entry, looked up): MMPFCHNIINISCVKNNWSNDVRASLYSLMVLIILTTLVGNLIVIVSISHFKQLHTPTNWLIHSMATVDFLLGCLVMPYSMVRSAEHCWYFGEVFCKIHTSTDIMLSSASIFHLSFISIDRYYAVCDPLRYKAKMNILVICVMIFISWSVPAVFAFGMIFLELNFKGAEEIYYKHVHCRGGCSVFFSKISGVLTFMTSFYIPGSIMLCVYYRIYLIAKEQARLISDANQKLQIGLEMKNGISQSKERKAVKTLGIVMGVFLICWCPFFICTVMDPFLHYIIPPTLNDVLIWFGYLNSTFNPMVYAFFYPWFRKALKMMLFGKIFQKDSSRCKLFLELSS
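Assay system – CHO-derived RD-HGA16 cells with stable Gα16 and human TAAR1 · Compound dosing – one-point dosing at 3 µM (nominal) · Incubation – 17-24 h seeding, 75 min 37 °C dye, 30 min RT · Measured by – kinetic Fluo-8 calcium fluorescence · Control set – DMSO vehicle as 0%, PEA at EC100 as 100% · Repeats – single well for each compound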
TAAR1 antag: antagonists of human TAAR1; AID 624466; CHO RD-HGA16 TAAR1, Fluo-8 calcium fluorescence, antagonist; inhibition, % at 3 µM; hit rate 1.5% among 360,000;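 active = inhibition above a per-plate cutoff, the mean inhibition of test compounds on that plate plus 3 SD, cut at about 49% in these data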
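Test system: CHO RD-HGA16 cells bearing hTAAR1 | Reagent: β-PEA, EC80 | Compound dosing: 3 µM, single point | Schedule: Dye loading 75 min at 37 °C, then 30 min room temperature | Signal: Calcium fluorescence with Fluo-8 | Evaluation: Percent inhibition of PEA-evoked calcium signal, max/basal emission ratio | Control set: DMSO-only wells and EC80 β-PEA-stimulated wells | Repeats: Singlicate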
V1R ag confirm: human V1a receptor agonism, confirmation. shares compounds with V1R ag counter. CHO-V1R cells, Fluo-8 calcium fluorescence, agonist. activation, % at 3 µM. hit rate 20% among 180. AID 434964;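 active = average activation exceeds primary screen hit cutoff, cut at about 21% in these data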;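 also: peak over basal fluorescence ratio during a 100 s FLIPR read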
OXTR counter: counter-screen for V1a receptor agonists: oxytocin receptor agonists. shares compounds with V1R ag counter. CHO-OTR cells, Fluo-8 calcium fluorescence, agonist. activation, % at 3 µM. hit rate 10% among 180;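 active = mean activation over three repeats above the cutoff from the earlier oxytocin receptor agonist screen, cut at about 20% in these data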;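 also: peak over minimum fluorescence ratio within a 100 second FLIPR read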
Of the large screens only hits and unclear results are named; the others gave an inactive call (follow-up assays come after a bar, where shown).

CCC(C)NC(=O)C1(O)c2ccccc2NC(=O)N1c1ccc(C)c(C)c1 (centres undefined)	none
Cc1ccc(OCc2cc(C(=O)NCc3ccc(OC(F)(F)F)cc3)no2)cn1	V1R ag counter 28, TAAR1 ag 41 | V1R ag confirm inactive | OXTR counter 21
COC(=O)c1ccc2c(=O)n(CC3CCCO3)c(SCC(=O)Nc3ccccc3Cl)nc2c1 (centres undefined)	none
CCSC1=N/C(=C\C=C2/Oc3ccccc3N2CC)C(=O)S1	V1R ag counter 23 | V1R ag confirm 21 | OXTR counter inactive
CN(C)c1nc(N(C)C)n(C(=O)c2cccs2)n1	none
Nc1c(C(=O)Nc2nccs2)sc2nc(-c3cccs3)cc(C(F)(F)F)c12	V1R ag counter 34 | V1R ag confirm 24 | OXTR counter 34
O=C(NNC(=S)NC(=O)c1ccco1)c1ccc(F)cc1	V1R ag counter 29 | V1R ag confirm inactive | OXTR counter inactive
CCn1c(=O)c(C(=O)NNC(=O)c2cccc(Cl)c2)c(O)c2ccccc21	V1R ag counter 26, TAAR1 ag 38, TAAR1 antag 71 | V1R ag confirm inactive | OXTR counter inactive
COCCCN1C(=O)c2ccc(C(=O)OCC(=O)NCCc3ccccc3)cc2C1=O	none
COc1ccc(/C=C\C(=O)O[C@@H]2C(O)C(O[C@@H]3OC(C)[C@H](O[C@@H]4OCC(O[C@H]5O[C@H](CO)[C@@H](O)C(O)C5O)C(O)C4O)C(O)C3O)[C@H](OC(=O)[C@]34CCC(C)(C)C[C@@H]3C3=CCC5[C@@]6(C)CC(O)C(O[C@@H]7OC(CO)C(O)[C@H](O)[C@H]7O)[C@@](C)(C(=O)O)C6CC[C@@]5(C)[C@]3(CO)CC4)O[C@H]2C)cc1 (some centres undefined)	V1R ag counter 73 (no result: TAAR1 ag, TAAR1 antag) | V1R ag confirm 79 | OXTR counter 44
CC(Oc1ccc2ccc(=O)oc2c1)C(=O)N1CCOCC1 (centres undefined)	V1R ag counter 21 | V1R ag confirm inactive | OXTR counter inactive
O=C(N/N=C/c1cccc(Oc2ccccc2)c1)c1cccc(O)c1	none (no result: V1R ag counter, OXTR ag, OXTR potentiate)
Fc1ccc(CSc2ccc3nnc(-c4cccs4)n3n2)cc1	V1R ag counter 24 | V1R ag confirm inactive | OXTR counter inactive
C=CCNc1nc(NCCCN2CCCC2=O)c2sc(-c3ccccc3)cc2n1	none (no result: V1R ag counter, OXTR ag, OXTR potentiate)
CCN(CC)S(=O)(=O)c1ccc(/C=C/C(=O)Nc2ccc(F)cc2F)cc1	none
O=C(COc1cccnc1[N+](=O)[O-])N1CCc2ccccc2C1	none
COc1cccc(-c2ccc(NC(=O)C3CCCN(Cc4ccccn4)C3)cc2)c1 (centres undefined)	none (no result: V1R ag counter, OXTR ag, OXTR potentiate)
Cc1ccc(NC(=O)COc2ccccc2)cc1S(=O)(=O)N1CCCCCC1	none
CCSc1nc(O)cc(=O)n1CC	V1R ag counter 25 | V1R ag confirm inactive | OXTR counter inactive
O=C(CCCCCN1C(=O)[C@@H]2Cc3ccccc3CN2C1=O)N[C@@H](Cc1ccc(O)cc1)C(=O)O	none
COc1ccc(NC(=O)COC(=O)c2ccc(Br)o2)cc1OC	none
CCC(=O)c1c[nH]c(C(=O)NCCc2ccccn2)c1	none
CNC(=O)CSc1nnc(-c2ccc(S(=O)(=O)N3CCCC3)cc2)n1-c1cccc(C)c1C	none
S=C(NCc1ccc(Cl)cc1)Nc1ccncc1	V1R ag counter 22 | V1R ag confirm inactive | OXTR counter inactive
COc1ccc(-c2ccc(C3C(C#N)=C(N)Oc4n[nH]c(C)c43)o2)cc1 (centres undefined)	V1R ag counter 24 | V1R ag confirm inactive | OXTR counter inactive
COc1cc(OC)c(OC)cc1/C=C1\Oc2cc(OS(C)(=O)=O)ccc2C1=O	V1R ag counter 21 | V1R ag confirm inactive | OXTR counter inactive
CCCCC(=O)N=c1sc2c(OC)ccc(OC)c2n1C	none
COC(=O)C1=NN(C(=O)c2ccc(C)cc2)C(O)(c2ccc(Cl)cc2)C1 (centres undefined)	V1R ag counter 33 (no result: TAAR1 ag, TAAR1 antag) | V1R ag confirm inactive | OXTR counter inactive
C[C@@H]1CC[C@]2(C(=O)O[C@@H]3O[C@H](CO)[C@@H](O)[C@H](O)[C@H]3O)CC[C@]3(C)C(=CCC4[C@@]5(C)CC[C@H](O[C@@H]6OC[C@H](O)[C@H](O[C@@H]7O[C@H](CO)[C@@H](O)[C@H](O)[C@H]7O)[C@H]6O)C(C)(C)C5CC[C@]43C)C2[C@]1(C)O (some centres undefined)	none
CC(C)NS(=O)(=O)c1ccc(Oc2ncc(C(F)(F)F)cc2Cl)cc1	none
CCn1c(=O)c(C(=O)NNC(=O)c2ccccc2Br)c(O)c2ccccc21	V1R ag counter 47, TAAR1 ag 46 | V1R ag confirm inactive | OXTR counter inactive
O=C(O)c1ccc(COc2ccc(CO)cc2Cl)cc1	none
Cc1ccc(S(=O)(=O)NCC(=O)N/N=C/c2ccc(Cl)cc2)cc1	V1R ag counter 22 | V1R ag confirm inactive | OXTR counter inactive
CCOc1cccc(C2C(C(=O)c3ccc(C)o3)=C(O)C(=O)N2c2nccs2)c1 (centres undefined)	V1R ag counter 39 | V1R ag confirm inactive | OXTR counter inactive
COC(=O)[C@H](Cc1c[nH]c2ccccc12)NC(=O)Cc1c[nH]c2ccccc12	V1R ag counter 21 | V1R ag confirm inactive | OXTR counter inactive
Cc1ccc(NC(=O)Nc2c(C)n(C)n(-c3ccccc3)c2=O)cc1	V1R ag counter 21 | V1R ag confirm inactive | OXTR counter inactive
Cc1nc2ccc(S(=O)(=O)NCC(=O)N3CCOCC3)cc2s1	none
COc1ccc(C(CCNCc2ccccc2)c2ccc(F)cc2)cc1 (centres undefined)	none
OC(COc1ccc(F)cc1Cl)CN1CCC(Cc2ccccc2)CC1 (centres undefined)	V1R ag counter 22 | V1R ag confirm inactive | OXTR counter inactive
Oc1ccc(Br)cc1C=Nc1ccc2c3c(cccc13)CC2	V1R ag counter 24 | V1R ag confirm inactive | OXTR counter inactive
CCOc1ccc(C(C)NC(=O)c2cccnc2OCC)cc1OCC (centres undefined)	none
